Experimental data from ChEMBL document CHEMBL1126671 (J Med Chem, 1993).

Assays:
[1] = biological target: Protein kinase C, PKC; classical (Rattus norvegicus, UniProt P05696+P68403+P63319); assay: Inhibition of protein kinase C was evaluated as Inhibitory concentration; format: protein assay
Procedure, shortened: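 Rat brain PKC; procedure as in earlier work; triplicate points per assay; IC50 is the mean of at least two independent assays.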

[2] = Inhibition of protein kinase A was evaluated as Inhibitory concentration
Procedure, shortened: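 PKA from bovine heart; procedure as in earlier work; triplicate points per assay; IC50 is the mean of at least two independent assays.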

[3] = biological target: cAMP-dependent protein kinase (PKA) (Homo sapiens, UniProt P22694+P17612+P22612); assay: Inhibition of human neutrophil protein kinase A (PKA); format: protein assay
[4] = Inhibition of human neutrophil protein kinase C (PKC)
Homo sapiens = species on record: Homo sapiens; assay: Inhibition of TPA-stimulated 47-kDa protein phosphorylation in platelets; format: functional
Procedure, shortened: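 Procedure as in earlier work; TPA-stimulated 47-kDa protein phosphorylation in platelets; triplicate points per assay; IC50 is the mean of at least three independent assays.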

[5] = Inhibition of human platelet protein kinase C (PKC)
[6] = Inhibition of rat liver casein kinase II
Protein kinase C (PKC) = assay: Inhibition of protein kinase C (PKC) of rat brain
[7] = biological target: Proto-oncogene tyrosine-protein kinase Src (Homo sapiens, UniProt P12931); assay: Inhibition of human p60 c-src
Sequence of Proto-oncogene tyrosine-protein kinase Src (P12931 2-536 limits assumed): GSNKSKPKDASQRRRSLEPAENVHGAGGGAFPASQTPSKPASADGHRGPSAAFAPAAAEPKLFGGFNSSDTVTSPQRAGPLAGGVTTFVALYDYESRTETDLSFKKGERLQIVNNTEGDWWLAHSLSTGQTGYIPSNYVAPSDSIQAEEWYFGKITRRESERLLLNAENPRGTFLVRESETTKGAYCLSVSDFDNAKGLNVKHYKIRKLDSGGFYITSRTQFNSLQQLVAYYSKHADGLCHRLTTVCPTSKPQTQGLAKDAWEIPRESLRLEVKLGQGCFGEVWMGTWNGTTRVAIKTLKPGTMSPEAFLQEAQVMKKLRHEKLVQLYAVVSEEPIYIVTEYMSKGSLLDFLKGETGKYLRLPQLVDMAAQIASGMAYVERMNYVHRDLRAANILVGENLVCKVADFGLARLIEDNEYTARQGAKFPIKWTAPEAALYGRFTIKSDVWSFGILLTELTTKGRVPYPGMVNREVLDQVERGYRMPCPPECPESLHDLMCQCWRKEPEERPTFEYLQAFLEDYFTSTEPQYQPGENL
Procedure, shortened: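 Human p60c-src (20 units) with angiotensin II substrate (60 µg), 10 µM [γ-32P]ATP, 10 mM MgCl2, in 50 mM HEPES, 0.1 mM EDTA, 0.015% Brij 35, pH 7.5; final DMSO 10%. Incubated 60 min at 30 °C, stopped with 40 mM EDTA. Aliquots spotted on phosphocellulose paper, washed with orthophosphoric acid, counted by liquid scintillation.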

[8] = biological target: Tyrosine-protein kinase Lck (Homo sapiens, UniProt P06239); assay: Inhibition of human p56 lck
Sequence of Tyrosine-protein kinase Lck (P06239 whole entry): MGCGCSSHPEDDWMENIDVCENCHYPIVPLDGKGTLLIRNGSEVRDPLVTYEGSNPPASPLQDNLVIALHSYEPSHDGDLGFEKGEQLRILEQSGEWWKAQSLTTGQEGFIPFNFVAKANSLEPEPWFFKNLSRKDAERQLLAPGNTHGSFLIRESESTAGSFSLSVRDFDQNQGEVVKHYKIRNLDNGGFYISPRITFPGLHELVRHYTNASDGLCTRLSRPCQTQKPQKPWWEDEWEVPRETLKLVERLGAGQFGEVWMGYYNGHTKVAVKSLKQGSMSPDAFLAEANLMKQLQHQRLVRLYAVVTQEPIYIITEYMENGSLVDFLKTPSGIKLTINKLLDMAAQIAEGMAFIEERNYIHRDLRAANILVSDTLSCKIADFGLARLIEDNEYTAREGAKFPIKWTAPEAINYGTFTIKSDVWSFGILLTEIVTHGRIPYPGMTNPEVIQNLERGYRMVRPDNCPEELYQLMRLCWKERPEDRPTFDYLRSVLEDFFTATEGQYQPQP

[9] = (§1) Inhibition of rabbit muscle phosphorylase kinase (PhK); set-up: species or system Oryctolagus cuniculus
[10] = Antagonistic effect on allogenic mixed lymphocyte reaction; format: functional
Procedure, shortened: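 Allogeneic mixed lymphocyte reaction run by a published method; triplicate points per assay; IC50 is the mean of at least three independent assays.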

[11] = biological target: Protein kinase C, PKC; classical/novel; assay: Antagonistic effect on TPA-stimulated CD3 down-regulation in T-cells; format: functional
Procedure, shortened: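 Procedure as in earlier work; TPA-stimulated CD3 down-regulation in T-cells; triplicate points per assay; IC50 is the mean of at least two independent assays.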

[12] = as §1; set-up: species or system Oryctolagus cuniculus; remark: listed apart in the source
Procedure, shortened: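 Rabbit muscle phosphorylase kinase; procedure as in earlier work; triplicate points per assay; IC50 is the mean of at least two independent assays.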

SMILES | IC50 [1] [nM] | IC50 [2] [nM] | other results
Cn1cc(C2=C(c3c4n(c5ccccc35)CCNC4)C(=O)NC2=O)c2ccccc21 | 540 | 3200 | 
Cl.Cn1cc(C2=C(c3c4n(c5ccccc35)CC(CCN)CC4)C(=O)NC2=O)c2ccccc21 (stereo not drawn) | 23 | 4500 | 
Cn1cc(C2=C(c3cn(CCCN)c4ccccc34)C(=O)NC2=O)c2ccccc21 | 75 |  | 
Cn1cc(C2=C(c3c4n(c5ccccc35)CCC4)C(=O)NC2=O)c2ccccc21 | 210 | 68000 | 
Cn1cc(C2=C(c3c4n(c5ccccc35)CCCCC4)C(=O)NC2=O)c2ccccc21 | 450 | > 100000 | 
Cn1cc(C2=C(c3c4n(c5ccccc35)CC(N)CC4)C(=O)NC2=O)c2ccccc21 (stereo not drawn) | 135 | 4100 | 
Cn1cc(C2=C(c3c4n(c5ccccc35)CCCC4)C(=O)NC2=O)c2ccccc21 | 155 | 23000 | 
Cn1cc(C2=C(c3c4n(c5ccccc35)CCC(N)CC4)C(=O)NC2=O)c2ccccc21 (stereo not drawn) | 100 | 2400 | 
Cn1cc(C2=C(c3c4n(c5ccccc35)CC(CN)CCC4)C(=O)NC2=O)c2ccccc21 (stereo not drawn) | 400 | 12800 | 
CN[C@@H]1C[C@H]2O[C@@](C)([C@@H]1OC)n1c3ccccc3c3c4c(c5c6ccccc6n2c5c31)C(=O)NC4 [STAUROSPORINE] |  |  | IC50 [4]: 2.5 nM

Now from value to compound, other results behind:

IC50 [1] [nM] | IC50 [2] [nM] | SMILES | other results
9.8 | 4800 | CNCC1CCn2c(c(C3=C(c4cn(C)c5ccccc45)C(=O)NC3=O)c3ccccc32)C1.Cl (stereo not drawn) | 
42 | 8600 | CN(C)CC1CCn2c(c(C3=C(c4cn(C)c5ccccc45)C(=O)NC3=O)c3ccccc32)C1.Cl (stereo not drawn) | IC50 [3]: 5900 nM; IC50 [4]: 32 nM; IC50 (Homo sapiens): 950 nM; IC50 [5]: 45 nM; IC50 [6]: > 100000 nM; IC50 (Protein kinase C (PKC)): 42 nM; IC50 [7]: > 100000 nM; IC50 [8]: > 100000 nM; IC50 [9]: 1100 nM; IC50 [10]: 540 nM
14 | 3900 | Cn1cc(C2=C(c3c4n(c5ccccc35)CC(CN)C4)C(=O)NC2=O)c2ccccc21 (stereo not drawn) | 
47 | 24000 | Cn1cc(C2=C(c3c4n(c5ccccc35)CCC(CCN)C4)C(=O)NC2=O)c2ccccc21 (stereo not drawn) | 
4.1 | 12100 | Cn1cc(C2=C(c3c4n(c5ccccc35)CC[C@H](CN)C4)C(=O)NC2=O)c2ccccc21 | 
10 | 900 | Cn1cc(C2=C(c3c4n(c5ccccc35)CC[C@@H](CN)C4)C(=O)NC2=O)c2ccccc21 | 
49 | 92500 | Cn1cc(C2=C(c3c4n(c5ccccc35)CCC(C[N+](C)(C)C)C4)C(=O)NC2=O)c2ccccc21 (stereo not drawn) | 
16.5 | 2600 | Cn1cc(C2=C(c3c4n(c5ccccc35)CCC(CN)CC4)C(=O)NC2=O)c2ccccc21 (stereo not drawn) | 
110 | 3300 | Cn1cc(C2=C(c3c4n(c5ccccc35)CCC(N)C4)C(=O)NC2=O)c2ccccc21 (stereo not drawn) | 
7.6 | 2800 | Cn1cc(C2=C(c3c4n(c5ccccc35)CCC(CN)C4)C(=O)NC2=O)c2ccccc21 (stereo not drawn) | IC50 [3]: 1200 nM; IC50 [4]: 4.8 nM; IC50 (Homo sapiens): 460 nM; IC50 [5]: 12 nM; IC50 [6]: > 100000 nM; IC50 (Protein kinase C (PKC)): 7.6 nM; IC50 [11]: 600 nM; IC50 [7]: > 100000 nM; IC50 [8]: > 100000 nM; IC50 [12]: 1300 nM; IC50 [10]: 470 nM
272 | 34000 | Cn1cc(C2=C(c3c4n(c5ccccc35)CCCC(CN)C4)C(=O)NC2=O)c2ccccc21 (stereo not drawn) | 
15 | 1100 | Cn1cc(C2=C(c3c4n(c5ccccc35)CC(CN)CC4)C(=O)NC2=O)c2ccccc21 (stereo not drawn) | 
